According to ChEMBL document CHEMBL1155349, “Identification of small molecule inhibitors of proline-rich tyrosine kinase 2 (Pyk2) with osteogenic activity in osteoblast cells” (Bioorg Med Chem Lett, 2009):
pEC50, pIC50: −log10 of the molar value.

Tests used:
[1] = molecular target: T1, Protein-tyrosine kinase 2-beta (Mus musculus, UniProt Q9QVP9); test: (§1) Inhibition of mouse Pyk2 in […] cells assessed as increase in osteocalcin level; format: cell-based
In short: (§2)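 MC3T3 osteoblast cells were grown with increasing inhibitor concentrations for up to 3 weeks. Alkaline phosphatase, osteocalcin and calcium were measured as osteogenic markers after three weeks in culture, and ALP was also measured at additional time points. EC50 values came from the dose-response. Culture and dosing conditions followed an earlier report.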

[2] = molecular target: Protein-tyrosine kinase 2-beta (Mus musculus) (UniProt Q9QVP9); test: as §1; format: cell-based; in short: as §2
Chain of Protein-tyrosine kinase 2-beta (Mus musculus) (Q9QVP9 whole entry, looked up): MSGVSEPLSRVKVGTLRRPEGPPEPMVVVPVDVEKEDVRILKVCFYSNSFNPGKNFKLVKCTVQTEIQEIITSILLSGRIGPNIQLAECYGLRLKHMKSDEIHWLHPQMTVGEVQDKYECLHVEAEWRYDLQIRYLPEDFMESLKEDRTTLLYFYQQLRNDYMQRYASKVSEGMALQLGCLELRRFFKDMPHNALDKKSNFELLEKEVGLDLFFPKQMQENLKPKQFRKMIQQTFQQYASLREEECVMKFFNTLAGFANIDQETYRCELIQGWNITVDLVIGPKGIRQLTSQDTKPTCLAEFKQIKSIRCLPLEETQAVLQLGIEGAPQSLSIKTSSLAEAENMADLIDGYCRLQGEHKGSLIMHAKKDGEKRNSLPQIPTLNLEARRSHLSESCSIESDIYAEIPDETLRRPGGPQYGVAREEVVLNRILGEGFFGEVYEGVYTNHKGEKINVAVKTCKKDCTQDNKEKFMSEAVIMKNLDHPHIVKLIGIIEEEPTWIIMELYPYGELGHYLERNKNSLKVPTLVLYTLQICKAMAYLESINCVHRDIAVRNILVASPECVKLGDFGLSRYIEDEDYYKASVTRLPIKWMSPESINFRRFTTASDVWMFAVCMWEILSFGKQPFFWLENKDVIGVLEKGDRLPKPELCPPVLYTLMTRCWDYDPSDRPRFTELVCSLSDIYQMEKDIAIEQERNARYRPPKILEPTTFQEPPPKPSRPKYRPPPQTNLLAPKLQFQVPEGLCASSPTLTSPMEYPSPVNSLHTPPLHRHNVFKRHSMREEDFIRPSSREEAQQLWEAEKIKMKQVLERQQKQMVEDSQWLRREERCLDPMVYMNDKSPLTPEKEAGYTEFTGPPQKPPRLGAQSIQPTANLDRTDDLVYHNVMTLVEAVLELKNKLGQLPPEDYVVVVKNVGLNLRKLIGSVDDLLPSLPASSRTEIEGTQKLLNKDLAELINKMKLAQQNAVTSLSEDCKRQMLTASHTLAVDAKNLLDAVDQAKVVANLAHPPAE

[3] = molecular target: Protein-tyrosine kinase 2-beta (Mus musculus) (UniProt Q9QVP9); test: Inhibition of mouse Pyk2 in […] cells assessed as increase in calcium level; format: cell-based; in short: as §2
[4] = molecular target: T1, Protein-tyrosine kinase 2-beta; test: (§3) Inhibition of mouse Pyk2 in […] cells assessed as increase in alkaline phosphatase level; format: cell-based; in short: as §2
[5] = molecular target: Protein-tyrosine kinase 2-beta (Mus musculus) (UniProt Q9QVP9); test: as §3; format: cell-based; in short: as §2
Focal adhesion kinase 1 = Focal adhesion kinase 1 (Homo sapiens, UniProt Q05397); test: Inhibition of human FAK by HTRF assay
Chain of Focal adhesion kinase 1 (Q05397 whole entry): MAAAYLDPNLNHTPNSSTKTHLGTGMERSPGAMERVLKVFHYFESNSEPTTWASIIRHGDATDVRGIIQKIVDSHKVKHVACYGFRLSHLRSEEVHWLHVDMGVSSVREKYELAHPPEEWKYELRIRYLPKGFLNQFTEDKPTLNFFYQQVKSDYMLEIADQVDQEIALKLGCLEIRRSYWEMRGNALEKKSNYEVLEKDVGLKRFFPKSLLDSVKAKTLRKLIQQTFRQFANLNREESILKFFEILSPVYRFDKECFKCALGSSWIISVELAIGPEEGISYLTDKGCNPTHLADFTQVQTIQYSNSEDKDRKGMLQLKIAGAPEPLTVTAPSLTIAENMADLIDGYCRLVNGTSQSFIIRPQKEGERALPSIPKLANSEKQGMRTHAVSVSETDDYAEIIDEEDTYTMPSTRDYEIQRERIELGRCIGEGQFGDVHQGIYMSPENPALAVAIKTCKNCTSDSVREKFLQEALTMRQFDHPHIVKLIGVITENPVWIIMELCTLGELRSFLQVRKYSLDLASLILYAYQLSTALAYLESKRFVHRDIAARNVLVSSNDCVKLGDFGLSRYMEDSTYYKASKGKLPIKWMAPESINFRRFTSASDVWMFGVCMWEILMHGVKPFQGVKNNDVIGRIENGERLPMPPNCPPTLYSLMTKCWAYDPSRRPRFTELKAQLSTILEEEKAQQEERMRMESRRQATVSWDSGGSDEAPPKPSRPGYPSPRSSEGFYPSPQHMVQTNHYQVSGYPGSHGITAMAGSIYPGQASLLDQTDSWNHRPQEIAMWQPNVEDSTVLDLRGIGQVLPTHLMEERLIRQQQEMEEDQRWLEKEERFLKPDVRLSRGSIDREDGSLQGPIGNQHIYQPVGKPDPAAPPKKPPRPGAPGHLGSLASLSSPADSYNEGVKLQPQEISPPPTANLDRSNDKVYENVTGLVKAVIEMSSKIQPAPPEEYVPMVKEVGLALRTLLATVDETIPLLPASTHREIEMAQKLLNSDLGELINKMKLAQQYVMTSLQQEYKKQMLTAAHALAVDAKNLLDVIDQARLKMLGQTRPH

[6] = molecular target: T2, Eukaryotic translation initiation factor 2-alpha kinase 3 (Homo sapiens, UniProt Q9NZJ5); test: Inhibition of PEK
T2 sequence (Q9NZJ5 whole entry): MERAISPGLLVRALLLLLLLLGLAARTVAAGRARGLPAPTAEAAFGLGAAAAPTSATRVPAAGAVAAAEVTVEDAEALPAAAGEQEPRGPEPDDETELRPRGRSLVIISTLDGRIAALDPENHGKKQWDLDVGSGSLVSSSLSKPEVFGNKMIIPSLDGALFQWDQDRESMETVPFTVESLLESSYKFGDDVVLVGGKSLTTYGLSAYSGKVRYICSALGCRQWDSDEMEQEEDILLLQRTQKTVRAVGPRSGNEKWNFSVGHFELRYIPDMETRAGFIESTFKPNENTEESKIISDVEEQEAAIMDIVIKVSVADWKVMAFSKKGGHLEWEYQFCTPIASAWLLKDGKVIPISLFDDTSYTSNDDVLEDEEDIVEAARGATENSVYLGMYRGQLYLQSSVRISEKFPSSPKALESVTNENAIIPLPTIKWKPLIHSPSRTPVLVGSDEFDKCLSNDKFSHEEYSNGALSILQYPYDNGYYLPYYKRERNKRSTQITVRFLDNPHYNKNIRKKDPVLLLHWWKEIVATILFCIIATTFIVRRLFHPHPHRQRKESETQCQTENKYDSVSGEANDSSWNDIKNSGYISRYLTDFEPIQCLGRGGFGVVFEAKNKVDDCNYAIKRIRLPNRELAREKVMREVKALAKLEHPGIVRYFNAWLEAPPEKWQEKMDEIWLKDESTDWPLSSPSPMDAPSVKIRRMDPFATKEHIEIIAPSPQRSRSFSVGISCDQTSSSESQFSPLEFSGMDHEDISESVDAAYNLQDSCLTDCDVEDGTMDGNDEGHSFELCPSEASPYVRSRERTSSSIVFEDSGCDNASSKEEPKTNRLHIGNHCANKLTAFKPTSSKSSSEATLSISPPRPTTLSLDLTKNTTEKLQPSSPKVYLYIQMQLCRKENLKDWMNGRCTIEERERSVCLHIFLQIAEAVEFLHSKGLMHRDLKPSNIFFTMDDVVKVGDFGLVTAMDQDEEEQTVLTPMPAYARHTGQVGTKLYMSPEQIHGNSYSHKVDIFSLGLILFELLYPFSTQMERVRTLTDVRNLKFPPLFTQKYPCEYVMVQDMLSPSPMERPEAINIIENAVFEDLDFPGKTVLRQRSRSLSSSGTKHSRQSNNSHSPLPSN

[7] = molecular target: T3, Tyrosine-protein kinase JAK3 (Homo sapiens, UniProt P52333); test: Inhibition of Jak3
T3 sequence (P52333 whole entry): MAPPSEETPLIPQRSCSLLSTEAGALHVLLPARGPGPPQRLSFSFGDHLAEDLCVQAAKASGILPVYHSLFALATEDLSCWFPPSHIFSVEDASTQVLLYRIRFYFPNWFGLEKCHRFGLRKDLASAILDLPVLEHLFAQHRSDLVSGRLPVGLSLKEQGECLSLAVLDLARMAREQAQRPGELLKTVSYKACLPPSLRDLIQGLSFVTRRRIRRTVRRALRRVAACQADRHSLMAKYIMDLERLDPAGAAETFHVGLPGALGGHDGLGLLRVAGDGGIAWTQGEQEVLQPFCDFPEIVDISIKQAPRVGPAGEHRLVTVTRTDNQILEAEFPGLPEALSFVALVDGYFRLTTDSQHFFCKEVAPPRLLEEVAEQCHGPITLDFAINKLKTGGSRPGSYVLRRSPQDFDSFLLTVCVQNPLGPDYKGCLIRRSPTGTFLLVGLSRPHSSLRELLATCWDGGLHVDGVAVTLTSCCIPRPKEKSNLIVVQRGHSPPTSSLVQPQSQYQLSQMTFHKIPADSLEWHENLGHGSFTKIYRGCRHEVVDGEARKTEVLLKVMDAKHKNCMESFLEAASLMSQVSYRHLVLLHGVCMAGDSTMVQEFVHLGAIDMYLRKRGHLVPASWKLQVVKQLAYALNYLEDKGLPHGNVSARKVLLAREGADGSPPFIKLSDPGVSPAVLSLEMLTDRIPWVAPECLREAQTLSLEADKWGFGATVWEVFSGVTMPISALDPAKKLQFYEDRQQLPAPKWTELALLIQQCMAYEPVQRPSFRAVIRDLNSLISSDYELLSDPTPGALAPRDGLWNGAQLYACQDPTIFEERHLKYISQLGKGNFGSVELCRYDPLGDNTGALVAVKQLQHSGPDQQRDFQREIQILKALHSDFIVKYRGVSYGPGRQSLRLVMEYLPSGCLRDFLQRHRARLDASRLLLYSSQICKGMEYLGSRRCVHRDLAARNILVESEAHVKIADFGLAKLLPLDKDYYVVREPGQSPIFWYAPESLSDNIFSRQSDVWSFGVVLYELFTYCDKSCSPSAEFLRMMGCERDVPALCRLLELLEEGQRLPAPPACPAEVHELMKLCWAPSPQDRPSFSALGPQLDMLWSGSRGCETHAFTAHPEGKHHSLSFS

[8] = Inhibition of Aurora 2
[9] = molecular target: T4, Protein-tyrosine kinase 2-beta (Homo sapiens, UniProt Q14289); test: Inhibition of human Pyk2 by HTRF assay
T4 sequence (Q14289 whole entry): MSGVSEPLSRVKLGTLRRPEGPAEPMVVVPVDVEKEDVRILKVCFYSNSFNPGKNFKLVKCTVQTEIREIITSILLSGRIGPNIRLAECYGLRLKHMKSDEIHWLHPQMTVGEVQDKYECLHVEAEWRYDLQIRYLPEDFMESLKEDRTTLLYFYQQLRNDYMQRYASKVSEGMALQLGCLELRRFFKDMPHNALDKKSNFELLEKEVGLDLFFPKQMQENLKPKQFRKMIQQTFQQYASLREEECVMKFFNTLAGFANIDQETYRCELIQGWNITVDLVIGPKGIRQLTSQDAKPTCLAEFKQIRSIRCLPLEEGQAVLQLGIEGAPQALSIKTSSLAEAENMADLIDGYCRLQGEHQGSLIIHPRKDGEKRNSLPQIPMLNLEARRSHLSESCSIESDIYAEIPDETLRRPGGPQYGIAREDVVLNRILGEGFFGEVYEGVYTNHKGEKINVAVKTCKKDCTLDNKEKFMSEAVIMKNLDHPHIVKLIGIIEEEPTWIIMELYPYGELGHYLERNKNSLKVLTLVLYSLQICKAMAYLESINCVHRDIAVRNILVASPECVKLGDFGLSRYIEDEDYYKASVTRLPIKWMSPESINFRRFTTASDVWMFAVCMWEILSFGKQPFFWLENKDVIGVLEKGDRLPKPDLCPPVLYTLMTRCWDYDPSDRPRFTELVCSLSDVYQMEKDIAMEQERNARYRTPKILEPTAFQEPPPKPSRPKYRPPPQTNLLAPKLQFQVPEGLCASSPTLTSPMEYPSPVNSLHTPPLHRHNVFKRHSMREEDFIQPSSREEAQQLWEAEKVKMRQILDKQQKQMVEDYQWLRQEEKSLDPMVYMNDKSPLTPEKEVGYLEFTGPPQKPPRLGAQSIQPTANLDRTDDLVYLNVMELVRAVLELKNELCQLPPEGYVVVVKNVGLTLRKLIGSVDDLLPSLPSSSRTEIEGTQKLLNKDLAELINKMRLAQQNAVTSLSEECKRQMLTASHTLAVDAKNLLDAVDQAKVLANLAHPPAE

[10] = molecular target: T4, Protein-tyrosine kinase 2-beta; test: Inhibition of human PyK2 Y402 autophosphorylation expressed in 293T cells by immunofluorescence assay; format: cell-based
[11] = molecular target: Tyrosine-protein kinase JAK1 (Homo sapiens, UniProt P23458); test: Inhibition of Jak1
Chain of Tyrosine-protein kinase JAK1 (P23458 whole entry): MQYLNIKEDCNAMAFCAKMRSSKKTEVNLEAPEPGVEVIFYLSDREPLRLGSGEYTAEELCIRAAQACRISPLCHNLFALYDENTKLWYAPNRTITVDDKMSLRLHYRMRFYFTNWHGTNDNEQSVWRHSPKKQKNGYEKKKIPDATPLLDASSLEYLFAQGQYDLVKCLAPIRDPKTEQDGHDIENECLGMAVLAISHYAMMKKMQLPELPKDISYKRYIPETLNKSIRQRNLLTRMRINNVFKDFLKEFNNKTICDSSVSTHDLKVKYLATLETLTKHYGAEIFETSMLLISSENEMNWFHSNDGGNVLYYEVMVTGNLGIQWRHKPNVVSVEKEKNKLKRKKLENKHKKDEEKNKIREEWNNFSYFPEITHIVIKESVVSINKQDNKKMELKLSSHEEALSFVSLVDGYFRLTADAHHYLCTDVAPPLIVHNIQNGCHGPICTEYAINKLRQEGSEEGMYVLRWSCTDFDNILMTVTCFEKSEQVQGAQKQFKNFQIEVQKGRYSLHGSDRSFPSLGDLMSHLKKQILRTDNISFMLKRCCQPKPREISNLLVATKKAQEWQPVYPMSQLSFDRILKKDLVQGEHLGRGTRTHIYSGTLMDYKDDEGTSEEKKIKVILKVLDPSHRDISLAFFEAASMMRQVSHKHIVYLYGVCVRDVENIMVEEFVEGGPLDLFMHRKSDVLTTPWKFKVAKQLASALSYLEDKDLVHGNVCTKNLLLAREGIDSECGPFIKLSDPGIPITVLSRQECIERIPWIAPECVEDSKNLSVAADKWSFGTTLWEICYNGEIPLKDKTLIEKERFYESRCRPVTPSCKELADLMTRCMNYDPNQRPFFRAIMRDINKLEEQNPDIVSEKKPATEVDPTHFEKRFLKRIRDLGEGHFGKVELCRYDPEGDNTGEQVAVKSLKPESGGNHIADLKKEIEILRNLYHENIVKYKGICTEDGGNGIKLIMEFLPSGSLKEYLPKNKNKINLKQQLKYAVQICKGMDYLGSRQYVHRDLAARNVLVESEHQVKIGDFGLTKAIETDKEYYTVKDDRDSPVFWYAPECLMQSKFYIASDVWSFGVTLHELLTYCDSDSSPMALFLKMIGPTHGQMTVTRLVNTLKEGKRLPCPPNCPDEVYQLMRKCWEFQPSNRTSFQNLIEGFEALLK

[12] = molecular target: Non-receptor tyrosine-protein kinase TYK2 (Homo sapiens, UniProt P29597); test: Inhibition of TYK2
[13] = molecular target: Tyrosine-protein kinase JAK2 (Homo sapiens, UniProt O60674); test: Inhibition of Jak2
[14] = molecular target: Interferon-induced, double-stranded RNA-activated protein kinase (Homo sapiens, UniProt P19525); test: Inhibition of PKR
Chain of Interferon-induced, double-stranded RNA-activated protein kinase (P19525 whole entry): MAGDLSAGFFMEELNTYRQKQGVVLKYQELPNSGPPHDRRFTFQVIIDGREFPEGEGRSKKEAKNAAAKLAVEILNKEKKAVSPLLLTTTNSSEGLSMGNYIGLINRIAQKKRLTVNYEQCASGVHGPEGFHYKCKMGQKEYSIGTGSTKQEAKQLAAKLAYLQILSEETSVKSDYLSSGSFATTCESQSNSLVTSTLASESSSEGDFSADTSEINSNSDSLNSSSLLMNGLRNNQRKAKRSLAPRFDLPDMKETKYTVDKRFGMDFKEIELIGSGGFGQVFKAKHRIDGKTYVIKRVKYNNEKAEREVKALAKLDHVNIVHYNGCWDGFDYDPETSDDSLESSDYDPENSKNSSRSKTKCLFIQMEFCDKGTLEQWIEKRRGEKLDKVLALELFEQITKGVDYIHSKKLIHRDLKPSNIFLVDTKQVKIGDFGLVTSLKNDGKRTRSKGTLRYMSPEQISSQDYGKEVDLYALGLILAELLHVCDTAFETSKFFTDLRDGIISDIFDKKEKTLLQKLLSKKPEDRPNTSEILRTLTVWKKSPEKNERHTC

T1 sequence (Q9QVP9 whole entry): as the sequence (Q9QVP9 whole entry, looked up) above

In the case of `COc1cc2nccc(Oc3ccc(NC(=O)c4cc(-c5cccs5)cn(-c5ccccc5)c4=O)nc3)c2cc1OC`, the pEC50 [1] was 8.00, the Activity [2] was “Dose-dependent effect” and the Activity [3] was “Dose-dependent effect”. The pEC50 [4] was 8.00, the Activity [5] was “Dose-dependent effect” and the pIC50 (Focal adhesion kinase 1) was less than 3.90.

In the case of `COc1ccc2c(Oc3ccc(NC(=O)c4cc(-c5cnccn5)cn(-c5ccccc5)c4=O)nc3)ccnc2c1`, the pIC50 (Focal adhesion kinase 1) was less than 3.90.

With `CNc1ccn(Cc2ccccc2)c(=O)c1C(=O)Nc1ccc(Oc2ccnc3cc(OC)c(OC)cc23)cn1` the pIC50 (Focal adhesion kinase 1) was less than 3.90.

Work on `COCCNc1ccn(-c2ccccc2)c(=O)c1C(=O)Nc1ccc(Oc2ccnc3cc(OC)ccc23)cn1` yielded a pIC50 (Focal adhesion kinase 1) of less than 3.90.

`COc1ccc2c(Oc3ccc(NC(=O)c4cc(-c5cccnc5)cn(-c5ccccc5)c4=O)nc3)ccnc2c1` showed a pIC50 (Focal adhesion kinase 1) of less than 3.90.

For `CNc1ccn(-c2ccccc2)c(=O)c1C(=O)Nc1ccc(Oc2ccnc3cc(OC)c(OC)cc23)cn1`, the pIC50 [6] was less than 6.00, the pEC50 [1] was 8.00 and the Activity [2] was “Dose-dependent effect”. For the same molecule, the Activity [3] was “Dose-dependent effect”, the pIC50 [7] was less than 6.00 and the pIC50 [8] was less than 6.00. It also gave a pIC50 [9] of 7.46, a pIC50 [10] of 6.96 and a pIC50 [11] of less than 6.00. The pEC50 [4] was 8.00, the Activity [5] was “Dose-dependent effect” and the pIC50 [12] was less than 6.00. The pIC50 (Focal adhesion kinase 1) was 4.77, the pIC50 [13] was less than 6.00 and the pIC50 [14] was less than 6.00.

Molecule `COc1cc2nccc(Oc3ccc(NC(=O)c4c(N(C)C)ccn(-c5ccccc5)c4=O)nc3)c2cc1OC` has a pIC50 (Focal adhesion kinase 1) of less than 3.90.

Molecule `COc1cc2nccc(Oc3ccc(NC(=O)c4cc(-c5cccnc5)cn(-c5ccccc5)c4=O)nc3)c2cc1OC` has a pIC50 (Focal adhesion kinase 1) of less than 3.90.

Molecule `COc1cc2nccc(Oc3ccc(NC(=O)c4c(N5CCN(C)CC5)ccn(-c5ccccc5)c4=O)nc3)c2cc1OC` has a pIC50 (Focal adhesion kinase 1) of less than 3.90.
